NPY-Y1 antag: NPY-Y1 receptor antagonists, primary screen, cell-based. 1% of 200,000 active. AID 1040, 2008. inhibition, % at 3.6 µM. HEK293-CNG Y1 cells, membrane potential fluorescence; NPY at EC95, then isoproterenol;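 active = inhibition above the campaign mean inhibition of all tested compounds plus 3 SD, cut at about 20% in these data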;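 also: 0% = DMSO wells given NPY plus isoproterenol and 100% = isoproterenol alone without NPY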
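Material: HEK293 Y1/CNG channel cell line; also added: NPY (25 nM), isoproterenol (1 µM), Ro 20-1724 (25 µM); doses: one concentration, 3.6 µM, in 0.4% DMSO; schedule: compound incubation 1 h at room temperature, readout 45 min post-stimulation; technique: membrane potential fluorescence; measure: fluorescence ratio normalized to % inhibition between controls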
NPY2 pot ag: NPY-Y2 potentiators or agonists, primary screen, cell-based; AID 1359, 2008; cells expressing NPY-Y2, potentiator/agonist read-out; 0.45% of 220,000 active; activation, % at 3.6 µM; in the data active = activation above about 27%;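 also: cells stimulated with NPY near EC25 plus isoproterenol at EC100; 0% = vehicle plus submaximal agonist and 100% = vehicle plus saturating agonist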
Target sequence (P49146 whole entry, looked up): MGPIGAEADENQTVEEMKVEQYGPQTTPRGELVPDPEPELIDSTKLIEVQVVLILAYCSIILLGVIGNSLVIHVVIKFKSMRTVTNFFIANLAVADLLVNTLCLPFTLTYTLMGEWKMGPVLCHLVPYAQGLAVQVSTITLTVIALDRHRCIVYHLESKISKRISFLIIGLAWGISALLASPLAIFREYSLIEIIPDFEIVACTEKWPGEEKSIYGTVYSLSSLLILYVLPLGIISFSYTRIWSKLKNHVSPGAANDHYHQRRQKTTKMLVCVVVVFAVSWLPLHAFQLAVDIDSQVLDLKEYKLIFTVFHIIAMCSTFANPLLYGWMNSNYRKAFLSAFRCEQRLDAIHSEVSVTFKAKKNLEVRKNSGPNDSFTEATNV
NPY1 pot ag: NPY-Y1 receptor potentiators or agonists, primary screen, cell-based; NPY-Y1 expressing cells, potentiator/agonist activation; activation, % at 3.6 µM; 0.37% of 220,000 active; AID 1304, 2008; in the data active = activation above about 33%, passing the limit was not always enough;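 also: cells stimulated with NPY at EC10 then isoproterenol at EC100; 0% = low agonist plus stimulus and 100% = saturating agonist plus stimulus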
Furin inh: human furin inhibitors, primary screen, biochemical, fluorescence intensity; purified furin, fluorogenic substrate cleavage; inhibition, % at 20 µM or 30 µM; AID 463115, 2010; P09958; 0.061% of 220,000 active; in the data active = inhibition above about 25%
NPY-Y2 antag: NPY-Y2 receptor antagonists, primary screen, cell-based; Neuropeptide Y receptor type 2 (Homo sapiens), P49146; NPY-Y2 expressing cells, antagonist mode; inhibition, % at 2.7 µM; 0.99% of 140,000 active; in the data active = inhibition above about 17%;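 also: 0% = vehicle with agonist challenge and 100% = reference antagonist with challenge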
Cl transport mod: KCC2 cotransporter modulators, thallium flux, primary screen, cell-based, HEK293 KCC2, FluoZin-2 fluorescence, MLSMR. Solute carrier family 12 member 5 (Homo sapiens), Q9H2X9. 2.2% of 190,000 active. B-score of Tl+ flux slope (higher = more flux/activation; lower = inhibition) at 10 µM. KCC2 cells, thallium flux FluoZin-2 fluorescence;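 active = thallium flux slope and its plate-corrected score both differing from the plate sample mean at a set confidence after two filtering rounds, in either direction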;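 also: slope of fluorescence scaled to starting intensity during 10 to 20 s after thallium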
* = called active by the depositor; . = no result given. Hits are enriched below; roughly 3.7% of the tested compounds scored in any of these assays.

SMILES | NPY-Y1 antag | NPY2 pot ag | NPY1 pot ag | Furin inh | NPY-Y2 antag | Cl transport mod
CC(C)COn1c(=S)[nH]c2ccccc2c1=O | 2.9 | 8.4 | -1.2 | -13.0 | 1.5 | 49*
NC(=O)c1nsc(C(=O)N(CC(=O)NC2CCCC2)Cc2ccc3c(c2)OCO3)c1N | 3.4 | -5.0 | -4.1 | -10.2 | . | 0.0111
Cc1sc2nc[nH]c(=S)c2c1-c1ccccc1 | 4.0 | -0.5 | -18.5 | -18.6 | . | 30.7*
CCOc1ccc(S(=O)(=O)Nc2cccc(Cl)c2)cc1 | -6.7 | -3.1 | 19.7 | -15.4 | 10.0 | -0.58
Brc1ccc(N/N=C(/N=Nc2nn[nH]n2)c2ccccc2)cc1 | -16.9 | 53.4* | 64.0* | -11.9 | . | .
CCOc1ccc(-c2nc[nH]c2[N+](=O)[O-])cc1 | 2.2 | 1.2 | 9.1 | -22.1 | . | -0.00971
COC(=O)CN(c1cc([N+](=O)[O-])ccc1OC)S(C)(=O)=O | -0.7 | 5.9 | 4.8 | -22.8 | . | 0.62
Cc1ccc(SCc2[nH]nc3c2C(c2ccco2)C(C#N)=C(N)O3)cc1 (configuration not stated) | 105.9* | -15.1 | -24.9 | -5.1 | 127.2* | -0.307
CCC(C)(C)NC(=O)C(c1ccccc1F)N(Cc1ccco1)C(=O)c1csnn1 (configuration not stated) | 4.0 | -2.4 | 2.7 | -15.6 | 1.4 | .
NC(=O)/C(=C\c1cccnc1)NC(=O)c1ccccc1 | -1.1 | 1.1 | 14.5 | -22.8 | . | 0.152
O=C(COc1ccc(Cl)cc1)Nc1ncccn1 | -5.2 | -10.1 | 15.8 | -8.6 | 5.3 | -0.655
Nc1ccccc1S(=O)(=O)C(F)F | . | -15.2 | -13.4 | -7.1 | . | 0.507
C/C=C(/C)C(=O)OC(C)(C)[C@@H]1Cc2c(ccc3ccc(=O)oc23)O1 | 3.5 | 15.4 | -7.7 | -98.5 | 3.4 | 0.00843
Cn1c(=S)[nH]c2scc(-c3cccs3)c2c1=O | 8.7 | -16.6 | -17.0 | -9.7 | . | 58.7*
O=C(Nc1cccc(N=Cc2cc(Cl)cc(Br)c2O)c1)c1ccco1 | 5.1 | -4.6 | -9.2 | -17.5 | 7.1 | 0.95
O=C(O)CCC(=O)Nc1ccccc1N1CCOCC1 | -5.4 | 2.0 | 1.1 | -17.4 | -0.8 | 0.203
O=C1C(NS(=O)(=O)c2ccccc2)=C(N2CCN(c3ccc(F)cc3)CC2)C(=O)c2ccccc21 | . | 86.8* | 88.6* | -18.2 | . | -1.17
COc1ccc(NC(=O)c2cccnc2SC)cc1S(=O)(=O)N1CCCCC1 | -2.7 | -2.2 | -7.4 | -20.2 | 3.5 | 0.786
CCOC(=O)c1ccc(NC(=O)Cn2ncc(Cl)c(Cl)c2=O)cc1 | -8.7 | 17.6 | 58.8* | 2.0 | 1.5 | -1.02
O=C(NC(=S)N1CCN(c2nc(-c3ccccc3)cs2)CC1)c1cncc(Br)c1 | 2.4 | -4.5 | -4.7 | -29.8 | . | 70.2*
Cc1ccc([N+](=O)[O-])cc1NC(=O)CN(C1CCCCC1)S(=O)(=O)c1ccc(Cl)cc1 | 2.1 | 5.3 | 18.9 | -9.5 | 3.1 | -2.06
CC1CC(=O)NN=C1c1ccc(NCCO)c([N+](=O)[O-])c1 (configuration not stated) | 77.8* | -45.5 | -85.1 | -9.7 | 77.6* | .
O=C(N/N=C/c1ccc2cccc(OCc3ccccc3)c2n1)c1ccc(Br)cc1 | 13.1 | -32.0 | -42.7 | -20.4 | 7.4 | 10.9*
COc1ccc(OCC(=O)Nc2cccc(NC(=O)c3ccco3)c2)cc1 | -2.7 | 2.6 | -9.9 | -17.7 | . | -0.831
Cc1sc(NC(=O)CN(Cc2ccc(F)cc2)C(=O)C(C)(C)C)c(C(N)=O)c1C | 3.9 | -5.3 | -0.9 | -17.8 | 10.1 | -1.33
SMILES | NPY-Y1 antag | NPY2 pot ag | NPY1 pot ag | Furin inh | NPY-Y2 antag | Cl transport mod
O=C(COc1ccccc1Cl)NC(=S)N1CCc2ccccc21 | 7.9 | -21.1 | -22.3 | -18.0 | 2.3 | 37.1*
NC(N)=N/N=C/c1ccc2cccc(OCc3ccccc3)c2n1 | . | -13.0 | 4.9 | 4.6 | . | -0.0284
CCc1cc(C(c2ccccn2)N2CCN(C)CC2)c(NC(=O)c2ccccc2)s1 (configuration not stated) | 5.2 | -11.8 | -4.8 | 25.1* | 4.7 | 0.00831
CCCC(c1nnnn1C1CCCCC1)N1CCN(c2ncccn2)CC1 (configuration not stated) | 3.0 | -7.7 | 6.7 | -24.7 | -0.1 | .
COC(=O)/C(=C1/Oc2ccc(C)cc2S1)C(F)(F)F | -0.2 | -5.5 | 11.2 | -24.4 | 1.8 | 0.95
CCOC(=O)Cn1nc(-c2ccccc2)nc1-c1ccccc1 | 12.3 | 3.5 | 3.2 | -28.2 | -2.4 | -0.274
c1ccc2c(c1)CCN(c1nc(CN3CCOCC3)nc3sc4c(c13)CCCC4)C2 | 23.2* | -11.5 | -70.8 | -12.4 | 22.6* | -0.412
O=C(NC(=S)NCCC1=CCCCC1)c1cncc(Br)c1 | 4.3 | -15.1 | -39.1 | -19.1 | 3.2 | 14.9*
COc1ccc2nc(Nc3nc(C)c(C(C)=O)s3)sc2c1 | -1.8 | 34.2* | 40.7* | -26.6 | -2.8 | 1.03
O=C(CSc1ccc(-c2ccc(F)cc2)nn1)NCC1CCCO1 (configuration not stated) | -2.2 | -15.3 | 10.8 | -19.5 | . | -2.27
CCCCCOc1ccc(Br)cc1CSC(=N)N | 45.9* | -2.8 | -99.4 | -5.3 | 35.2* | 1.25
COc1ccc(Cl)cc1N(CC(=O)NC(C)(C)C)S(=O)(=O)c1ccc(C)c([N+](=O)[O-])c1 | 13.9 | 11.5 | -12.5 | -10.1 | 13.0 | -2.19
CCOc1ccc(C(=O)NCCCN(CC)CC)cc1 | 3.6 | -15.8 | -14.3 | -11.7 | 1.8 | 0.989
CCc1[nH]nc2c1C(c1ccc(Br)s1)C(C#N)=C(N)O2 (configuration not stated) | 17.7 | 3.0 | -7.0 | -19.5 | 13.5 | -4.44*
O=C(Nc1ccc(C#Cc2ccccc2)cc1)C1CC1 | -5.7 | 38.4* | 78.4* | -15.3 | -3.1 | .
C[C@H](NC(=O)Nc1cccc(Br)c1)C(=O)O | . | -2.6 | -3.2 | -23.8 | . | 0.593
Cc1ccc([N+](=O)[O-])cc1NC(=O)CN(C(=O)c1ccccc1Cl)C1CCCCC1 | 50.0* | 10.9 | -9.1 | -17.1 | 25.9* | -0.601
CN(C)CCN(C)Cc1ccccc1Sc1cccc2ccccc12 | 7.2 | -18.2 | -37.3 | -18.8 | 10.9 | -0.0403
Cc1nn2c3ccccc3nc2n(Cc2ccccc2)c1=O | 5.0 | 11.2 | 19.1 | 25.6* | -1.4 | 0.652
O=C(N/N=C/c1c(O)n(Cc2ccccc2)c(=O)c2ccccc12)c1cccnc1 | -4.0 | -3.1 | -6.9 | -29.9 | . | -3.17*
CC(OC(=O)c1ccc(S(=O)(=O)NCc2ccco2)cc1)C(=O)Nc1ccc(Cl)cn1 (configuration not stated) | 7.6 | 9.8 | 5.3 | -14.5 | 2.9 | 0.748
Cc1c([N+](=O)[O-])nnn1-c1cc(Cl)cc(Cl)c1 | -6.0 | 1.1 | 18.6 | -46.7 | . | 0.0225
COc1ccc(C(=O)c2ccc(N3CCN(C(=O)c4ccc(F)cc4)CC3)c(F)c2)cc1Br | 3.8 | -5.5 | 6.2 | 1.9 | 1.1 | .
Cc1ccc(C(=O)N/C(=C/c2ccco2)C(=O)NCCc2c[nH]c3ccccc23)cc1 | 4.9 | 7.8 | -16.2 | -7.9 | 2.2 | -1.94
